Bioassay records as filed in PubChem BioAssay.
GSK3A inh = human GSK-3 alpha kinase inhibition | inhibition, % at 10 µM | ADP-Glo luminescence, 60 min | P49840 | actives 0.1% (n = 320,000);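 active = more than half of replicates show inhibition above 20%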;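 also: GST-tagged GSK-3 alpha with peptide substrate and 25 µM ATP; 0% = DMSO neutral wells and 100% = GW8510 positive control wells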
Env fusion inh = HIV envelope-mediated fusion inhibition; HeLa-JRFL Env/CEM21 cell fusion, luciferase; inhibition, % at 12.3 µM; actives 1.1% (n = 360,000);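 active = mean replicate inhibition score of at least 50 and every replicate individually at or above 50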;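 also: 0% = plate neutral controls and 100% = maraviroc near 300 nM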
GSIS activator = primary screen for activators of insulin secretion dependent on glucose, INS-1E cells, GLuc reporter luminescence | INS-1E GLuc reporter insulin secretion, 2-3 h | activation, % at 16.6 µM | actives 0.61% (n = 370,000);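 active = lowest replicate activation of at least 40%, so every replicate reaches that level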;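 also: 0% = median of neutral control wells and 100% = median of IBMX positive control wells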
STK33 kinase inh = blocks human STK33 kinase activity; Q9BYT3; purified STK33, MBP phosphorylation, ADP-Glo luminescence; inhibition, % at 10 µM; actives 0.073% (n = 320,000); AID 2661;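 active = inhibition at or above 25%, using the most active replicate where run in duplicate; inactive = inhibition below 25%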
Target sequence (Q9BYT3 whole entry, looked up): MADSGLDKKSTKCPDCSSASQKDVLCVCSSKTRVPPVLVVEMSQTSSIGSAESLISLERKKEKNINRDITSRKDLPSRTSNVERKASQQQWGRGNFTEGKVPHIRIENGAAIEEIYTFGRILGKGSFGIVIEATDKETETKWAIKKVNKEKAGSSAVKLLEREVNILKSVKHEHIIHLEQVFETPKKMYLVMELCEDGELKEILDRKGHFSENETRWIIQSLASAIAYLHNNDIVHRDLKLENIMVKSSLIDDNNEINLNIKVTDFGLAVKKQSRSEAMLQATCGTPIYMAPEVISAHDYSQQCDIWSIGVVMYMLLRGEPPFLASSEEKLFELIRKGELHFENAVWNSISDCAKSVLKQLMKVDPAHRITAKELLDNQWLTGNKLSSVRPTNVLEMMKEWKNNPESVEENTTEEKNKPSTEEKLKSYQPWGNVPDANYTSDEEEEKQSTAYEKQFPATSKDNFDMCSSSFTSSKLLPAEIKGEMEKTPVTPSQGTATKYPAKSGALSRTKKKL
GSK3B inh = blocks human GSK3beta kinase activity. activity score (negative = inhibition), % at 10 µM. AID 2097. GST-GSK3beta kinase, ADP-Glo luminescence, 60 min; stronger effect = lower value. actives 0.038% (n = 300,000). P49841;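 active = more than half of replicate wells score below -50%, meaning over 50% inhibition versus plate controls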;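 also: 0% = median DMSO wells and -100% = median GW8510 positive control wells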
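test system = GST-tagged human GSK3beta kinase, cell-free | reagent = 25 µM ATP with peptide substrate | dosing = one dose of 10 µM per compound | schedule = 60 min reaction, RT | detection = luminescent ADP-Glo measurement of ADP formed | control set = DMSO neutral wells and GW8510 at 20 µM as positive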
CDK5 inh = CDK5/p35 (human) kinase inhibition | Recombinant CDK5/p35, ADP-Glo luminescence, 60 min | inhibition, % at 10 µM | actives 0.01% (n = 330,000);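 active = highest replicate inhibition of at least 50% and at least 75% of replicates reaching 50%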;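 also: plate controls were DMSO neutral control for no effect and GW8510 at 10 µM for full effect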
Numbers without * were called inactive; · = no result shown; [ ] = dose if it differs, or a comment. Rows were chosen to be rich in hits. Some 1.4% of all compounds tested hit in one or more screens of this group.

SMILES | GSK3A inh | Env fusion inh | GSIS activator | STK33 kinase inh | GSK3B inh | CDK5 inh
COc1ccc(-n2c(CNc3ccc(C)cc3)nnc2SCc2ccccc2)cc1 | 1.4 | 10.8 | -33.7 | -1.6 | 0.8 | -3.1
Cc1ccc(-c2csc(NC(=O)C3CCN(S(=O)(=O)c4cccs4)CC3)n2)cc1 | -1.3 | 63.4* | -36.4 | -0.8 | -3.6 | -0.8
COC(=O)CC1(C(=O)OC)Oc2ccc(Br)cc2C(=O)N1c1cccc(Cl)c1Cl (configuration not stated) | -0.1 | 65.4* | -1.1 | -3.1 | -0.9 | -0.3
C[C@@H]1CN([C@@H](C)CO)C(=O)c2cc(NS(=O)(=O)c3ccccc3)ccc2O[C@H]1CN(C)Cc1ccc(Oc2ccccc2)cc1 | · | 94.0*[16.7 µM] | -17.3 | · | · | ·
CCC(=O)N1CC2(CCN(Cc3nccs3)CC2)c2c(n(C)c3cc(OC)ccc23)[C@@H]1CO | · | · | 35.3 | · | · | ·
COc1ccc([N+](=O)[O-])c(S(=O)(=O)c2ccccc2)n1 | 3.2 | -52.9 | · | 4.3 | 2.4 | ·
O=C(Nc1nc2ccccc2[nH]1)c1ccc(OC(F)F)cc1 | -1.1 | -139.1 | -4.1 | -1.6 | · | 1.1
O=C1Nc2ccccc2N(C(=O)c2ccc3ccccc3c2)C1c1nc2ccccc2[nH]1 (configuration not stated) | · | -126.9 | 120.9* | · | · | ·
C/C=C/c1ccc2c(c1)[C@@H]1[C@@H](CCN1S(=O)(=O)c1cccc(F)c1)[C@H](CO)N2 | · | · | -8.1 | · | · | ·
CCOC1=C2[C@@H](CN(S(=O)(=O)c3ccccc3C)[C@H]2c2ccc(Cl)cc2)[C@H]2C(=O)NC(=O)[C@H]2C1 | · | 79.0* | -7.2 | · | · | ·
C[C@@H]1CCCCO[C@@H](CN(C)Cc2ccc(Cl)c(Cl)c2)[C@H](C)CN([C@H](C)CO)C(=O)c2cc(NC(=O)Nc3ccc4c(c3)OCO4)ccc2O1 | · | 29.3[16.7 µM] | -0.4 | · | · | ·
COc1cccc(-n2c([S-])c(C(=O)Nc3ccc(S(=O)(=O)N4CCOCC4)cc3)[n+]3cc(C(N)=O)ccc23)c1 | 1.0 | -3.2 | 44.7* | -1.2 | 0.5 | -12.8
CC=Cc1ccc2n(c1=O)C[C@H]1[C@H](CO)[C@@H](C(=O)NCC3CCCCC3)N(C(C)=O)[C@@H]21 (mixture of isomers) | · | · | 13.4 | · | · | ·
C[C@@H]1CN([C@H](C)CO)C(=O)c2cc(NC(=O)CCN3CCOCC3)ccc2O[C@H]1CN(C)Cc1ccc(C(=O)O)cc1 | · | · | 5.0 | · | · | ·
CN(c1ccc(F)cc1)S(=O)(=O)c1ccc(Cl)c(C(=O)NCC2CCCO2)c1 (configuration not stated) | · | 0.2 | 43.2* | · | · | 1.2
Cc1noc(C)c1S(=O)(=O)Nc1ccc2c(c1)C(=O)N([C@H](C)CO)C[C@@H](C)[C@H](CN(C)C(=O)NC1CCCCC1)OCCCC[C@@H](C)O2 | · | -18.9[16.7 µM] | -16.1 | · | · | ·
COc1cccc(-c2cn(CC[C@H]3CC[C@@H](NS(=O)(=O)Cc4ccccc4)[C@@H](CO)O3)nn2)c1 | · | -17.0[16.7 µM] | -8.0 | · | · | ·
COc1ccc(CNC(=O)CCS(=O)(=O)c2ccc3c(c2)NC(=O)C(C)S3)cc1 (configuration not stated) | -2.0 | 5.8 | 8.5 | -0.1 | -3.7 | ·
NS(=O)(=O)c1ccc(N=Nc2ccc(=O)[nH]c2O)cc1 | 54.6* | -40.8 | 3.5 | -1.8 | -33.1 | 3.2
CCCCCCCCCCOC(=O)Cn1c(COc2ccc(OC)cc2)[n+](C)c2ccccc21 | 26.4 | · | · | 9.8 | -9.8 | 1.5
CO[C@@H]1CN(C)C(=O)c2ccc(NC(C)=O)cc2OC[C@@H](C)N(C(=O)c2ccccc2F)C[C@H]1C | · | -2.0[16.7 µM] | · | · | · | ·
CC(=O)N1CCN(c2ccc(NC(=O)COc3ccc(Cl)cc3Cl)cc2)CC1 | -1.3 | 52.8* | · | -0.8 | 0.9 | 0.3
CCC1CCCCN1S(=O)(=O)c1ccc(NC(=O)c2ccncc2)cc1 (configuration not stated) | -2.4 | 62.6* | -43.7 | -1.8 | 0.1 | -0.9
O=C(c1ccco1)N1CCCC(c2nc(-c3ccc(S(=O)(=O)NCc4ccccc4)cc3)no2)C1 (configuration not stated) | · | 65.0* | · | 0.6 | 1.7 | -1.3
O=C(CSc1ccc(-c2ccco2)nn1)NC1CCCC1 | -4.1 | -7.8 | 40.1* | 1.0 | -1.7 | 0.9
SMILES | GSK3A inh | Env fusion inh | GSIS activator | STK33 kinase inh | GSK3B inh | CDK5 inh
C[C@@H]1CN([C@@H](C)CO)C(=O)Cc2cc(NS(=O)(=O)c3ccc(F)cc3)ccc2O[C@H]1CN(C)Cc1ccc(Cl)c(Cl)c1 | · | 100.3*[16.7 µM] | 196.4 | · | · | ·
Cc1ccc(NC(=O)c2ccc(S(=O)(=O)N3CCCCCC3)cc2)nc1 | 2.5 | -11.5 | 7.0 | 1.1 | -1.5 | 0.7
COc1ccc(N2CCN(S(=O)(=O)c3ccc(-c4cc(C)no4)s3)CC2)cc1 | 1.9 | 0.7 | 85.6* | 1.3 | 2.4 | 0.1
COc1ccc(Cc2c(-c3ccco3)nc3c(C)cc(Br)cn23)c(C)c1 | · | 73.3* | · | · | · | ·
CCCCCCc1nc2ccccc2c(=O)n1NC(=O)c1c(O)c2c(n(CC(C)C)c1=O)CCCC2 | -2.3 | 73.4* | · | -1.2 | -1.6 | 0.3
O=C(Nc1cccc(S(=O)(=O)N2CCOCC2)c1)C1CCCCN1S(=O)(=O)c1ccccc1 (configuration not stated) | · | 22.4 | -6.5 | · | · | -1.6
C[C@@H](NC(=O)C[C@H]1C=C[C@H](NC(=O)Nc2ccc3c(c2)OCO3)[C@H](CO)O1)c1ccccc1 | · | 1.9[16.7 µM] | 5.3 | · | · | ·
CCCCCCCCC#Cc1nc(C)ccc1OC | · | 14.4 | 55.8* | · | · | -1.2
C[C@H](CO)N1C[C@H](C)[C@H](CN(C)S(=O)(=O)c2ccc(F)cc2)Oc2ncc(-c3ccccc3)cc2C1=O | · | 13.3[16.7 µM] | -17.9 | · | · | ·
Cc1nc2scc(C)n2c(=O)c1S(=O)(=O)Nc1ccc(OC(F)(F)F)cc1 | -1.1 | 55.2* | -35.7 | 0.6 | 0.7 | ·
COc1cccc(CNC(=O)C[C@H]2CC[C@H](NC(=O)C3CCOCC3)[C@H](CO)O2)c1 | · | -18.0[16.7 µM] | 12.6 | · | · | ·
CC1(C)C2CCC1(C)C(OC(=O)C[n+]1ccccc1N)C2 (configuration not stated) | 2.6 | 0.5 | 41.5* | -0.8 | -3.2 | -1.1
S=c1[nH]nc(-c2cccnc2)n1/N=C/c1ccc(Br)s1 | 0.7 | 19.5 | -13.5 | -1.0 | 0.3 | 0.5
NC(=O)c1sc2nc(-c3ccccc3)c3c(c2c1N)CCCC3 | 7.0 | 17.4 | -14.1 | 0.1 | -0.1 | 2.7
CC(C)C[C@H]1CNC(=S)N1C[C@H]1CCCN1C[C@H](Cc1ccc(O)cc1)N1C[C@H](Cc2ccccc2)N(CC2CCCCC2)C1=S | · | 111.8* | 9.2 | · | · | ·
COc1ccc(CNC(=O)C2=CC(c3ccc(OC)c(OC)c3)=NS(=O)(=O)N2C)cc1 | -1.4 | · | 2.3 | 0.8 | 1.4 | 1.3
O=C(NC1CCCCC1)c1ccc(S(=O)(=O)c2ccccc2Cl)c([N+](=O)[O-])c1 | -3.5 | · | · | -0.2 | 4.0 | ·
CCOC(=O)CN1CCCc2nc(C)c(C)cc21 | · | 84.4* | · | · | · | ·
